In ChEMBL document CHEMBL5154683, “A 5-FU Precursor Designed to Evade Anabolic and Catabolic Drug Pathways and Activated by Pd Chemistry In Vitro and In Vivo” (J Med Chem, 2022):
Calls of active or inactive are those of the source. No cut-off for these calls is given here.

Key:
HCT-116 = assay: Antiproliferative activity against human HCT-116 cells assessed as reduction in cell viability at 100 uM incubated for 5 days in presence of Pd-resins at 0.8 mg/ml by PrestoBlue dye based assay relative to control; assay type: functional; conditions: time 5 day
Summary of the method: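 HCT116 seeded at 750 cells/well and grown 48 h. Medium then replaced with fresh medium with or without Pd resins (20–160 μg per well; 0.2–1.4 mg/mL). Compound added as 5 μL of a 2 mM stock in 2% DMSO/medium, incubated 5 d. PrestoBlue fluorescence read; values normalised to untreated cells within each resin dilution.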

[1] = Volume of distribution at steady state in male Wistar Han rat at 1 mg/kg, iv administered as single dose measured upto 24 hrs; assay type: ADME, organism-based; conditions: in vivo, read-out: Vdss
Summary of the method: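 Male jugular-vein-cannulated Wistar Han rats (n = 3, 263–319 g, not fasted) given 1 mg/kg IV as 2 mL/kg of 0.5 mg/mL solution in 5% DMSO/95% HPCD (20% w/v). Serial blood via cannula from 0.083 to 24 h, mixed with heparinized water and stored at –20 °C. Parent quantified by QToF against a calibration curve.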

BXPC-3 = assay: Antiproliferative activity against human BxPC-3 cells assessed as increase in cytotoxicity at 1 uM incubated for 5 days in presence of Pd-resin by PrestoBlue dye based assay; assay type: functional, cell-based; conditions: time 5.0 day
Summary of the method: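 BxPC-3 (RPMI, 10% FBS, 2 mM glutamine) at 2500 cells/well, 48 h attachment, then fresh medium with 1 μM drug/prodrug ± 1 mg/mL Pd resins, 0.1% v/v DMSO, 5 d at 37 °C. Viability by PrestoBlue (10% v/v, 1 h, ex 540/em 590 nm), normalized to DMSO-treated cells; n = 3.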

[2] = Efflux ratio of apparent permeability across basolateral to apical side over apical to basolateral side in human Caco2 cells at 10 uM measured after 120 mins by LC-MS/MS analysis; assay type: ADME, cell-based; conditions: Caco-2
Summary of the method: (§1)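 Caco-2 cells (P40-60) seeded at 1 × 10⁵ cells/cm² on Transwells, used on day 20; rinsed and equilibrated 40 min in HBSS pH 7.4. Compound at 10 μM in HBSS, 1% v/v DMSO, added apically (A–B) or basolaterally (B–A); 120 min at 37 °C, 5% CO₂. Lucifer yellow monitored monolayer integrity; LC-MS/MS with eight-point calibration; recovery from C₀ and both compartments.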

[3] = Apparent permeability across apical to basolateral side in human Caco-2 cells at 10 uM measured after 120 mins by LC-MS/MS analysis; assay type: ADME, cell-based; summary of the method: as §1
[4] = Stability in human hepatocytes assessed as parent compound remaining at 10 uM measured after 60 mins by UPLC analysis; assay type: ADME, cell-based, Hepatocyte; conditions: read-out: Stability
Summary of the method: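 Cryopreserved male Sprague–Dawley rat or male human hepatocytes (0.5 × 10⁶ cells/mL) in Leibovitz buffer with 10 μM compound, 37 °C, shaken 700 rpm, 60 min. Samples at 0 and 60 min quenched 1:1 with ice-cold acetonitrile; supernatant analyzed by UPLC–QToF MS (positive ion). Hepatocyte-only and buffer-only negatives; verapamil and 7-hydroxycoumarin as viability controls.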

[5] = Cmax in male Wistar Han rat at 10 mg/kg, po administered as single dose measured upto 24 hrs; assay type: ADME, organism-based; parameters: time < 24 hrs, dose 10 mg/kg, route po; conditions: in vivo
Summary of the method: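 Male jugular-vein-cannulated Wistar Han rats, 263–319 g, single dose. IV: 1 mg/kg as 2 mL/kg of 0.5 mg/mL in 5% DMSO/95% HPCD (20% w/v), not fasted. PO: 10 mg/kg as 5 mL/kg of 2 mg/mL suspension in 5% DMSO/95% tween 80/HPCD vehicle, fasted overnight. Serial cannula blood sampling 0.083/0.25–24 h (n = 3/route); parent quantified by QToF against calibration curve.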

Albumin = Albumin (Homo sapiens, UniProt P02768); assay: Binding affinity to human plasma albumin; assay type: ADME, cell-free
Sequence of Albumin (P02768 whole entry): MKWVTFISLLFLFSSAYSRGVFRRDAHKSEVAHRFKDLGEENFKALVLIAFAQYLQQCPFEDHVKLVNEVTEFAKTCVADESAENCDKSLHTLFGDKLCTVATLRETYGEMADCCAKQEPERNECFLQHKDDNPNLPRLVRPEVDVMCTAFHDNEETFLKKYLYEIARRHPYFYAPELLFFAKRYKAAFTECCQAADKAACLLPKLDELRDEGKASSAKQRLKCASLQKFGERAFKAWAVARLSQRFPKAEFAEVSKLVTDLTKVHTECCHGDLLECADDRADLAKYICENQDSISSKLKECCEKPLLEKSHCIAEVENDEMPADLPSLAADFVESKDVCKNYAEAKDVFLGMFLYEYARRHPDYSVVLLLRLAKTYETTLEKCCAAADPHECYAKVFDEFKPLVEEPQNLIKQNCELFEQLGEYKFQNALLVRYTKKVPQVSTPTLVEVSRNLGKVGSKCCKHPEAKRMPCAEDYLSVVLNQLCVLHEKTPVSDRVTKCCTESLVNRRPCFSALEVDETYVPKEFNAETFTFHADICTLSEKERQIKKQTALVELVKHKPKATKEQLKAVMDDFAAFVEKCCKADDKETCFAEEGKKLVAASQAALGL

With C#CCOc1ncc(F)c(OCC#C)n1 the Activity (HCT-116) was 7%, the Vd [1] was 1.76 L/kg and the Activity (BXPC-3) was “Active”. For the same compound, the efflux ratio at 2 h, 10 µM [2] was 1.38, the Papp A→B at 2 h, 10 µM [3] was 28.1 ×10⁻⁶ cm/s and the remaining at 1 h, 10 µM [4] was over 99%. It also gave a Cmax [5] of 3610 ng/mL and an Activity (Albumin) of 10%.
